# From ChEMBL document CHEMBL3425459, “Structure-activity studies in the development of a hydrazone based inhibitor of adipose-triglyceride lipase (ATGL)” (Bioorg Med Chem, 2015)
# pIC50: −log10 of the molar value. Activity calls are given as the source filed them. The calls are words filed in the database; no cut-off is given here.
# Experiments:
# [1] = target: T1, Patatin-like phospholipase domain-containing protein 2 (Mus musculus, UniProt Q8BJ56); assay: Inhibition of mouse recombinant ATGL expressed in African green monkey COS7 cells assessed as reduction in triglyceride hydrolase activity using radio-labelled triolein substrate incubated for 1 hr by liquid scintillation counting; type: cell-based, COS-7
# T1 sequence (Q8BJ56 whole entry): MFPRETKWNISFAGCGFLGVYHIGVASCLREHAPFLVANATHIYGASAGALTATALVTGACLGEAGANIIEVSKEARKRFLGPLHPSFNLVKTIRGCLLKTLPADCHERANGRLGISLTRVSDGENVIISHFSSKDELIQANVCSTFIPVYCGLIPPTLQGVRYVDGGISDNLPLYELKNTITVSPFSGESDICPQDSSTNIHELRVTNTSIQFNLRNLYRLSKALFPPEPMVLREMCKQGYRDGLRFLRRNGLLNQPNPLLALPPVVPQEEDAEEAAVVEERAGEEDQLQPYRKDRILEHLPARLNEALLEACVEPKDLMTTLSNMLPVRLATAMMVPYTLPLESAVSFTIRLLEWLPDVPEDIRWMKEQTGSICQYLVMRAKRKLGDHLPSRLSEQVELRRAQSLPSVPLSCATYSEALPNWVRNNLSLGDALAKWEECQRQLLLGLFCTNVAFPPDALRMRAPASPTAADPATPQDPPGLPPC
# [2] = target: T2, Patatin-like phospholipase domain-containing protein 2 (Mus musculus) (UniProt Q8BJ56); assay: Inhibition of mouse recombinant ATGL expressed in African green monkey COS7 cells assessed as reduction in triglyceride hydrolase activity at 200 uM using radio-labelled triolein substrate incubated for 1 hr by liquid scintillation counting; type: cell-based; settings: COS-7
# T2 sequence (whole entry): T1 sequence (Q8BJ56 whole entry)
# Summary of the method: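 Lysate (20 μg protein) of COS-7 cells transfected with murine ATGL DNA, sonicated in pH 7.0 sucrose/EDTA/DTT/protease-inhibitor buffer and cleared at 1000×g. Mixed 1:1 with radiolabelled triolein emulsion (prepared at 330 μM, 40,000 cpm/nmol, PC/PI, 100 mM potassium phosphate pH 7.0, 5% FA-free BSA) ± 200 μM inhibitor for 1 h at 37 °C. Released FA counted by scintillation after methanol/chloroform/heptane extraction at pH 10.5.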
# Adipose tissue [3] = assay: Inhibition of lipolysis in wild type mouse white adipose tissue fat pads assessed as reduction in fatty acids release at 10 to 200 uM; type: functional, tissue-based
# Adipose tissue [4] = assay: Inhibition of lipolysis in adipose triglyceride lipase knock out mouse white adipose tissue fat pads assessed as reduction in fatty acids release at 10 to 200 uM; type: functional, tissue-based
# Adipose tissue [5] = assay: Inhibition of lipolysis in hormone-sensitive lipase knock out mouse white adipose tissue fat pads assessed as reduction in fatty acids release at 10 to 200 uM; type: functional, tissue-based
# [6] = target: T3, Monoglyceride lipase (Homo sapiens) (UniProt Q99685); assay: Inhibition of monoglyceride lipase (unknown origin) at 100 uM incubated for 1 hr
# T3 sequence (whole entry): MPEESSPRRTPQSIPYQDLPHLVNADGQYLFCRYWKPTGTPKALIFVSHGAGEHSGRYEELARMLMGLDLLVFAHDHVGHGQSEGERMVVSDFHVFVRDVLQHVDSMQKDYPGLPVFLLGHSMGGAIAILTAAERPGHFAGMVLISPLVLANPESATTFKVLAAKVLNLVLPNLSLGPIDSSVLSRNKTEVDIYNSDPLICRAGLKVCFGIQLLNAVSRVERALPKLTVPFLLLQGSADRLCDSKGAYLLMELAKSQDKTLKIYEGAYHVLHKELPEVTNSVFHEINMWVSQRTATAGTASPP
# [7] = target: T4, Lipoprotein lipase (Homo sapiens) (UniProt P06858); assay: Inhibition of lipoprotein lipase (unknown origin) at 100 uM incubated for 1 hr
# T4 sequence (whole entry): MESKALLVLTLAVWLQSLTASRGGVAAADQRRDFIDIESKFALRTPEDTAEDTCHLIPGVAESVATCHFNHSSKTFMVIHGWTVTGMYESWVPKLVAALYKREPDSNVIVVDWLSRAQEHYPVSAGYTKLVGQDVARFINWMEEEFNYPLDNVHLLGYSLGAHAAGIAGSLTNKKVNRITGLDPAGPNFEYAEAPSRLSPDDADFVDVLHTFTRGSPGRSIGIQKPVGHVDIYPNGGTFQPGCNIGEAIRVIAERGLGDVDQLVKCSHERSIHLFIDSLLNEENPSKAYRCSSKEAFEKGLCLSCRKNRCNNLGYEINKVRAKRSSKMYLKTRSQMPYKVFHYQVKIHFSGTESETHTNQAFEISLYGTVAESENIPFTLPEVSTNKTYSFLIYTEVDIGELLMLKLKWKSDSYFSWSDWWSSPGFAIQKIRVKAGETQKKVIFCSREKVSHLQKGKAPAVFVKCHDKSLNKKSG
# Summary of the method: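 Purified recombinant LPL (2 μl) was incubated with radiolabelled triolein emulsion, with or without inhibitor, for 1 h at 37 °C. The emulsion was prepared at 330 μM triolein with PC/PI in pH 7.0 phosphate and 5% BSA. Liberated fatty acids were extracted into the alkaline upper phase and quantified by liquid scintillation counting.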
# [8] = Toxicity in mouse AML-12 cells at 1 to 200 uM by Tox4 test; type: cell-based; settings: aml-12, 200 µM
Compound,pIC50 [1],also measured
C(=N\N1CCN(c2ccccc2)CC1)/c1cccnc1,< 3.70,
COc1cc(/C=N/N2CCN(c3ccccc3)CC2)ccc1O,4.22,
CCCOc1cccc(/C=N/N2CCN(c3ccccc3)CC2)c1,< 3.70,Efficacy [2]: 14%
C(=N\N1CCN(c2ccccc2)CC1)/c1ccccn1,< 3.70,
Oc1ccc(/C=N/N2CCN(C3CCCCC3)CC2)c(O)c1,< 3.70,
COc1cc(/C=N/N2CCN(c3ccccc3)CC2)cc(OC)c1OC,< 3.70,
Oc1cccc(/C=N/N2CCN(c3ccccc3)CC2)c1,4.15,
O=c1[nH]c2ccc(/C=N/N3CCN(c4ccccc4)CC3)cc2[nH]1,< 3.70,
Oc1ccc(/C=N/N2CCN(CCc3ccccc3)CC2)c(O)c1,< 3.70,
COc1ccc(/C=N/N2CCN(c3ccccc3)CC2)cc1O,4.10,
C(=N\N1CCN(c2ccccc2)CC1)/c1ccc2ccccc2n1,< 3.70,
C(=N\N1CCN(c2ccccc2)CC1)/c1cccc2ccccc12,3.70,
Cc1ccc(/C=N/N2CCN(c3ccccc3)CC2)cc1,< 3.70,
Oc1ccc(/C=N/N2CCN(Cc3ccccc3)CC2)c(O)c1,< 3.70,
C(=N\N1CCN(c2ccccc2)CC1)/c1ccc2ccccc2c1,< 3.70,
COc1ccc(C(=O)NN2CCN(c3ccccc3)CC2)cc1OC,< 3.70,
C(=N\N1CCN(c2ccccc2)CC1)/c1ccc2c(c1)OCCO2,< 3.70,
O=[N+]([O-])c1ccccc1/C=N/N1CCN(c2ccccc2)CC1,3.74,
CN(CCO)c1ccc(/C=N/N2CCN(c3ccccc3)CC2)cc1,< 3.70,
Oc1ccc(CN2CCN(c3ccccc3)CC2)cc1O,< 3.70,
C(=N\N1CCN(c2ccccc2)CC1)/C1CCCCC1,3.70,
Oc1ccc(/C=N/N2CCCN(c3ccccc3)CC2)c(O)c1,< 3.70,
Clc1ccc(/C=N/N2CCN(c3ccccc3)CC2)c(Cl)c1,< 3.70,

Compound,pIC50 [1],also measured
Oc1ccc(/C=N/N2CCN(c3ccncc3)CC2)c(O)c1,< 3.70,
Oc1ccc(/C=N/N2CCN(c3ccccc3)CC2)cc1O,,inhibition (Adipose tissue [3]): Active; inhibition (Adipose tissue [4]): Active; inhibition (Adipose tissue [5]): Active
N#Cc1ccccc1/C=N/N1CCN(c2ccccc2)CC1,3.92,Efficacy [2]: 60%
COc1ccc(NC(=O)N2CCN(c3ccccc3)CC2)cc1OC,< 3.70,
COc1cc(OC)c(OC)cc1/C=N/N1CCN(c2ccccc2)CC1,< 3.70,
Brc1ccccc1/C=N/N1CCN(c2ccccc2)CC1,< 3.82,
CCC/C=C/C=N/N1CCN(c2ccccc2)CC1,< 3.70,
Oc1ccc(/C=N/N2CCN(c3ccccc3)CC2)cc1,4.30,
Oc1ccc(/C=N/N2CCN(c3ccccc3)CC2)c(O)c1,,inhibition (Adipose tissue [3]): Active; inhibition (Adipose tissue [4]): Active; inhibition (Adipose tissue [5]): Active; inhibition [6]: inactive; inhibition [7]: inactive; Activity [8]: Toxic
CC(=O)Nc1ccc(/C=N/N2CCN(c3ccccc3)CC2)cc1,< 3.70,
C(=N\N1CCN(c2ccccc2)CC1)/c1cccc(Oc2ccccc2)c1,< 3.70,Efficacy [2]: 24%
CCCC/C=N/N1CCN(c2ccccc2)CC1,< 3.70,
Clc1ccc(/C=N/N2CCN(c3ccccc3)CC2)cc1Cl,< 3.70,
C(=N\N1CCN(c2ccccc2)CC1)/c1ccncc1,3.85,
Cc1cccc(N2CCN(/N=C/c3ccc(O)cc3O)CC2)c1,< 3.70,
COc1ccc(/C=N/N2CCN(c3ccccc3)CC2)cc1OC,4.00,
CN(C)c1ccc(/C=N/N2CCN(c3ccccc3)CC2)cc1,< 3.70,
Oc1ccccc1/C=N/N1CCN(c2ccccc2)CC1,4.12,
CCOC(=O)c1nn(-c2ccc(N(C)C)cc2)cc1O,3.92,
C1=C(/C=N/N2CCN(c3ccccc3)CC2)CCCC1,3.89,
C(=N\N1CCN(c2ccccc2)CC1)/c1ccc2c(c1)OCO2,< 3.70,
Oc1ccc(/C=N/N2CCN(C3CCCC3)CC2)c(O)c1,< 3.70,
Oc1ccc(/C=N/N2CCC(Cc3ccccc3)CC2)c(O)c1,< 3.70,
